# High-throughput results from PubChem BioAssay.
# This excerpt belongs to a sample that is enriched for hits.
# H69AR inhibit: blocks growth of human H69AR lung tumor cells; H69AR lung tumor viability, ATP luminescence, 72 h; stronger effect = lower value; viability, % at 10 µM; actives 6% (n = 85,000); AID 598;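 active = viability at or below 40%; inactive = viability above 40%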;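 note: multidrug resistant small cell line overexpressing MRP-1 efflux transporter; 100% = mean luminescence of untreated control wells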
# HCT116 bCat-KO: beta-catenin-lacking colon tumor cell growth suppression | HCT116 beta-catenin knockout viability, CellTiter-Glo, 60 h; stronger effect = lower value | viability, % at 10 µM | actives 1.5% (n = 140,000);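 active = viability at or under a set limit, the compound median less 4 SD, cut at about 6% in these data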;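 note: 0% = Hyamine 1622 control at 20 µM and 100% = untreated cell control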
# HUVEC prolif 384: blocks proliferation of human endothelial cells. HUVEC proliferation, CellTiter-Glo luminescence, 72 h; stronger effect = lower value. viability, % at 10 µM (by protocol). actives 1.1% (n = 86,000). AID 648;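 active = viability at or below 30%; inactive = viability above 30%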;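 note: 100% = median luminescence of DMSO-only cell control wells on each plate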
# Lung fibro prol: blocks proliferation of human lung fibroblasts; LL 47 human lung fibroblast viability, ATP luminescence; stronger effect = lower value; viability, % at 10 µM; actives 1.1% (n = 85,000);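 active = viability at or below 50% in the single dose screen; inactive = viability above 50%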;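 note: compound exposure lasted 72 h before the ATP readout; 100% = median luminescence of untreated cell-only wells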
#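 Times – overnight cell rest, 72 h compound treatment at 37 °C · Test system – human lung fibroblast line LL 47, low passage · Amount – 1,150 cells in each well · Controls – cell-only wells, no compound · Doses – 0.1% DMSO in all compound wells · Measured by – CellTiter-Glo luminescence · Buffer or medium – IMEM plus 15% FBS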
# Pyk2 oligo antag: antagonists of human Pyk2 oligomerization | Q14289 | Q293 cells, Pyk2 FERM NanoBiT luminescence; stronger effect = lower value | z-score (the deposit names both 25 µM and 10 µM) | actives 0.83% (n = 99,000) | AID 1347419;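 active = Z-score of -3 or lower, scaled per plate to the spread of control and sample wells; inactive = z-score above -3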;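 note: negative z-score means lost luminescence so less FERM oligomerization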
# Target sequence (Q14289 whole entry, looked up): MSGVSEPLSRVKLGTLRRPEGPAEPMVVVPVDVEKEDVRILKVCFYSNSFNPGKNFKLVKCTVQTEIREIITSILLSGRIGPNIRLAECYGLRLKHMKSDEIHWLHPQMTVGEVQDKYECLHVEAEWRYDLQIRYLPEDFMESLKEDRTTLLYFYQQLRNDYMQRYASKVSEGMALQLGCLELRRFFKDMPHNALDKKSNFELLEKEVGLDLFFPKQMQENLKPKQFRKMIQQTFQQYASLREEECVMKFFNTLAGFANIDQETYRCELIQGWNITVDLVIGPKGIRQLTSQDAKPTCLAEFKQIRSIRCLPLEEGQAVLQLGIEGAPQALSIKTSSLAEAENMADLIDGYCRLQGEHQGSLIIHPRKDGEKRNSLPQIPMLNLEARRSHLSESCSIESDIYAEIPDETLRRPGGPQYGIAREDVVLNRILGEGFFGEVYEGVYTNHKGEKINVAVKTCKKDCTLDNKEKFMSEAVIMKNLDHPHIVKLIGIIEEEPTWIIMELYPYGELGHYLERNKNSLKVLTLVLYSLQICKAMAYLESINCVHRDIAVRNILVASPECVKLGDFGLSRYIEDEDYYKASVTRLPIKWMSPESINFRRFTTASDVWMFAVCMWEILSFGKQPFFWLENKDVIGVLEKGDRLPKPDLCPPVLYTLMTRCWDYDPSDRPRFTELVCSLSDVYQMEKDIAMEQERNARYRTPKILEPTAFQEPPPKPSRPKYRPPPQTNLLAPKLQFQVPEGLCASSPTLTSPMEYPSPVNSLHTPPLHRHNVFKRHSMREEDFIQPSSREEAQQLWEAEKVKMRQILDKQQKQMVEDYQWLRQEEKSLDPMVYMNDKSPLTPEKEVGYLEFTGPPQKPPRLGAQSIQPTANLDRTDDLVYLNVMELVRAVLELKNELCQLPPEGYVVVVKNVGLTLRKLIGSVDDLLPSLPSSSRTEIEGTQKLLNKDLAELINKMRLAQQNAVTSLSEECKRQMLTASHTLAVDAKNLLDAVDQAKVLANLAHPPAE
# HCT116 PTEN-null: PTEN-deleted cell growth suppression | HCT116 PTEN-null viability, CellTiter-Glo, 60 h; stronger effect = lower value | AID 827 | actives 1.2% (n = 140,000) | viability, % at 10 µM;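 active = viability at or below a set limit, 4 SD under the median of all tested compounds, cut at about 3.7% in these data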;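 note: PTEN knockout HCT116 line with beta catenin targeted HCT116 as companion control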
# Active calls of the source: *; · = no result given.
SMILES,H69AR inhibit,HCT116 bCat-KO,HUVEC prolif 384,Lung fibro prol,Pyk2 oligo antag,HCT116 PTEN-null
COC(=O)C(C(=O)OC)C(C[N+](=O)[O-])c1ccc(OC)c(OC)c1 (stereo not given),·,65,·,·,1.5,84
COc1cc(NC(=O)C2=C(N3CCOCC3)/C(=C\c3ccc(Cl)cc3Cl)CC2)cc(OC)c1OC,·,71,·,·,-0.48,67
Cc1cccc(N2CCc3c2nc2ccc(Br)cc2c3N)c1,22*,49,62,99,-1.1,40
CCOc1ccc(N(CC(=O)Nc2ccccc2C(=O)NC(C)CC)S(C)(=O)=O)cc1 (stereo not given),·,90,·,·,·,89
Cc1cc(=O)[nH]c(/N=C(/NC(=O)c2ccccc2)Nc2ccc3c(c2)OCCO3)n1,41,·,74,87,·,·
Cc1ccc(-c2nc3n(n2)Cc2ccccc2-3)cc1,67,69,84,87,0.46,78
CCOC(=O)CN1C(=O)C(O)(CC(=O)c2cccc(OC)c2)c2ccccc21 (stereo not given),28*,49,101,95,1.5,56
C=C(C)CN1CCN(c2c(CCC#N)c(C)c(C#N)c3nc4ccccc4n23)CC1,38*,2.9*,74,69,1.4,3.1*
C#CCn1c(=NC(=O)c2ccc(Cl)s2)sc2cccc(OC)c21,1.5*,4.4*,44,61,·,5
O=C(N1CCN(c2ccccn2)CC1)C(Cl)(Cl)Cl,·,93,·,·,·,98
COc1cccc(NC(=O)c2cc(CN3C(=O)c4ccccc4C3=O)ccc2OC)c1,·,93,·,·,·,90
CCOc1cc2c(cc1C(C)(C)C)NC(=O)CS2,37*,57,78,89,-0.35,59
CN1CCN(C2=C(Cl)C(=O)N(c3ccc(Cl)c(Cl)c3)C2=O)CC1,8.5*,81,88,94,-0.06,86
Cc1cccc(N2CCN(S(=O)(=O)c3ccc(S(=O)(=O)N4CCCC4)cc3)CC2)c1C,16*,89,65,55,0.59,77
Cc1ccc(CNc2cc(-c3nn4c(C)nnc4s3)ccc2C)s1,59,92,36,62,-0.32,98
O=C(C1CCCN(S(=O)(=O)c2cnc[nH]2)C1)N1CC(=O)N(CCc2ccccc2)C(=O)C1 (stereo not given),99,98,114,111,·,109
COC(=O)c1[nH]c2ccc(Br)cc2c1NC(=O)CN1CCN(C2CCCCC2)CC1,2.9*,1.7*,5.7*,16*,0.63,1.8*
COc1ccc(N2CCN(CC(O)c3c[nH]c4ccc(OC)cc34)CC2C)cc1 (stereo not given),35*,58,94,77,0.22,59
O=C1C(Cl)=C(N2CCOCC2)C(=O)N1c1ccccc1Cl,28*,97,101,·,0.53,91
COC(=O)c1c(-c2ccc(Br)cc2)noc1N,29*,49,89,80,-1.1,38
Cc1nc2c(-c3ccc(F)cc3)c(C)nn2c(N2CCOCC2)c1C,71,91,86,83,-1.6,78
CCCCCCCCCCCCCCCC[n+]1ccc(/C=N/O)cc1,·,0.9*,·,·,·,1.0*
Cc1onc(-c2c(F)cccc2Cl)c1C(=O)Nc1nc2c(s1)CCCC2,41,70,97,88,-3.6*,70
CC(=O)Nc1cc2c(=O)n(Cc3ccccc3)c(C)nc2cc1N1CCOCC1,99,101,97,103,2.4,99
Cc1ccc(C(=O)COC(=O)c2ccccc2NC(=O)c2ccccc2)cc1[N+](=O)[O-],·,89,·,·,·,92
SMILES,H69AR inhibit,HCT116 bCat-KO,HUVEC prolif 384,Lung fibro prol,Pyk2 oligo antag,HCT116 PTEN-null
O=C(c1ccccc1)c1ccc2nc(N3CCN(C(=O)c4ccco4)CC3)c3nncn3c2c1,18*,53,70,89,·,42
NC(=S)n1[nH]c(-c2ccc([N+](=O)[O-])cc2)c(N=Nc2ccc(O)cc2)c1=O,84,78,84,81,-3.6*,90
O=C(N/N=C/c1cccnc1)c1ccc([N+](=O)[O-])cc1Cl,·,89,·,·,0.08,88
COc1cccc(NC(=O)COC(=O)CNS(=O)(=O)c2c(F)cccc2F)c1,·,95,·,·,0.51,102
Cn1c(C(=O)Nc2ccc3c(c2)OCCO3)cc2c(=O)n(C)c3ccccc3c21,21*,66,50,104,·,58
CN(C)c1ccc(/C=N/N2C(=N)N(c3ccccc3)C(=S)C2=Nc2ccccc2)cc1,16*,·,68,93,·,·
COc1ccc(O)c(-c2cc(-c3cccc(Br)c3)n[nH]2)c1,36*,14,43,96,0.44,37
COc1ccc(-c2coc3cc4oc(=O)c5ccccc5c4cc23)cc1F,·,4.5*,·,·,0.69,6
COC(=O)c1c(NC(=O)c2nc3ccccc3s2)sc2c1CCN(C(C)=O)C2,44,90,4.2*,3.4*,·,72
COCCN(C(=S)Nc1c(C)cc(C)cc1C)C(C)c1cccnc1 (stereo not given),·,91,·,·,·,102
Brc1ccc(-c2nc(N/N=C/c3cccnc3)c3ccccc3n2)cc1,11*,50,61,60,-2.6,39
COc1cccc2cc(C(=O)NCc3ccco3)c(=O)oc12,·,91,·,·,·,98
Cc1cc(C)n(CC(=O)NCc2cc(-c3nn(C)c(=O)c4ccccc34)ccc2C)n1,30*,89,94,96,1.3,97
Cc1cc(C)c(C(CC(=O)c2cccs2)C(C#N)C#N)c(C)c1 (stereo not given),·,58,·,·,·,70
COc1ccc(/C=C2\CN(Cc3ccccc3)C/C(=C\c3ccc(OC)cc3)C2=O)cc1,·,1.7*,·,·,·,1.6*
COc1ccc(C/C(C)=N/NC(=O)c2cccnc2)cc1,·,89,·,·,·,91
COc1ccc(OCCSc2nnc(C)n2-c2ccccc2)cc1,32*,79,86,100,-0.08,96
CCCCN(CCCC)C(=O)c1ccccc1NC(=O)CN1C(=O)c2ccccc2C1=O,91,101,92,98,0.82,113
CC(C)CCNC(=O)C(c1ccco1)N(Cc1cccs1)C(=O)Cn1nnc2ccccc21 (stereo not given),89,97,97,105,-3.1*,88
CCc1ccc2c(c1)C1(NN=C(c3ccc(C)cc3)S1)C(=O)N2 (stereo not given),2.3*,1.4*,9.8*,47*,-0.83,1.7*
CCOc1ncccc1C(=O)OCC(=O)Nc1cc(C(=O)OC)ccc1C(=O)OC,87,·,88,88,·,·
O=c1c2ccccc2cnn1Cc1n[nH]c(=S)n1-c1ccccc1,·,99,·,·,·,97
Cc1cccc(OCc2n[nH]c(=S)o2)c1,99,100,102,97,0.98,95
